Source: ChEMBL document CHEMBL1806410, “Design and synthesis of pyridine-substituted itraconazole analogues with improved antifungal activities, water solubility and bioavailability” (Bioorg Med Chem Lett, 2011)
≈ marks a conversion by molar mass, not a printed value.

Assays:
[1] = system: Candida parapsilosis; assay: Antifungal activity against Candida parapsilosis JLC 30365 by broth microdilution method; assay type: functional; settings: Lodderomyces parapsilosis
Method in brief: (§1)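 MICs were determined by broth microdilution following NCCLS guidelines (M38-P for filamentous fungi). The panel covered four yeast species and two Aspergillus species, with two strains per species. Itraconazole served as positive control.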

[2] = system: Pichia kudriavzevii; assay: Antifungal activity against Candida krusei JLC 30386 by broth microdilution method; assay type: functional; method in brief: as §1
[3] = system: Cryptococcus neoformans; assay: Antifungal activity against Cryptococcus neoformans JLC 50123 by broth microdilution method; assay type: functional; method in brief: as §1
[4] = system: Aspergillus flavus; assay: Antifungal activity against Aspergillus flavus JLC 40437 by broth microdilution method; assay type: functional; method in brief: as §1
[5] = system: Aspergillus fumigatus; assay: Antifungal activity against Aspergillus fumigatus JLC 30506 by broth microdilution method; assay type: functional; method in brief: as §1
[6] = system: Aspergillus fumigatus; assay: Antifungal activity against Aspergillus fumigatus JLC 30883 by broth microdilution method; assay type: functional; method in brief: as §1
[7] = system: Aspergillus flavus; assay: Antifungal activity against Aspergillus flavus JLC 30784 by broth microdilution method; assay type: functional; method in brief: as §1
[8] = system: Candida albicans; assay: Antifungal activity against Candida albicans JLC 30364 by broth microdilution method; assay type: functional; method in brief: as §1
[9] = system: Candida albicans; assay: Antifungal activity against Candida albicans JLC 31374 by broth microdilution method; assay type: functional; method in brief: as §1
[10] = system: Cryptococcus neoformans; assay: Antifungal activity against Cryptococcus neoformans JLC 50122 by broth microdilution method; assay type: functional; method in brief: as §1
[11] = system: Candida parapsilosis; assay: Antifungal activity against Candida parapsilosis JLC 30275 by broth microdilution method; assay type: functional; settings: Lodderomyces parapsilosis; method in brief: as §1
[12] = system: Pichia kudriavzevii; assay: Antifungal activity against Candida krusei JLC 30366 by broth microdilution method; assay type: functional; method in brief: as §1
[13] = Tmax in rat at 10 mg/kg, po administered as single dose; assay type: ADME, organism-based; parameters: dose 10 mg/kg, route oral; settings: in vivo
Method in brief: (§2)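 Rats received a single dose of compound, either oral (10 mg/kg) or intravenous (10, 5 or 2.5 mg/kg). Plasma levels were followed, and the reported parameters were Cmax, Tmax, AUC0–t, half-life, clearance and bioavailability (F).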

[14] = Half life in rat at 5 mg/kg, iv administered as single dose; assay type: ADME, organism-based; parameters: dose 5 mg/kg, route intravenous; settings: in vivo; method in brief: as §2
[15] = Oral bioavailability in rat at 10 mg/kg, administered as single dose; assay type: ADME, organism-based; settings: in vivo; method in brief: as §2
[16] = AUC (0 to t) in rat at 10 mg/kg, po administered as single dose; assay type: ADME, organism-based; parameters: dose 10 mg/kg, route oral; settings: plasma; method in brief: as §2
[17] = Cmax in rat at 10 mg/kg, po administered as single dose; assay type: ADME, organism-based; parameters: dose 10 mg/kg, route oral; settings: in vivo; method in brief: as §2
[18] = AUC (0 to t) in rat at 5 mg/kg, iv administered as single dose; assay type: ADME, organism-based; parameters: dose 5 mg/kg, route intravenous; settings: plasma; method in brief: as §2
[19] = Half life in rat at 10 mg/kg, po administered as single dose; assay type: ADME, organism-based; parameters: dose 10 mg/kg, route oral; settings: in vivo; method in brief: as §2
[20] = Solubility of the compound in water at pH 1.2; assay type: physicochemical; settings: water, read-out: solubility
[21] = Clearance in rat at 5 mg/kg, iv administered as single dose; assay type: ADME, organism-based; parameters: dose 5 mg/kg, route intravenous; settings: in vivo; method in brief: as §2
[22] = AUC (0 to t) in rat at 10 mg/kg, iv administered as single dose; assay type: ADME, organism-based; parameters: dose 10 mg/kg, route intravenous; settings: plasma; method in brief: as §2
[23] = Half life in rat at 10 mg/kg, iv administered as single dose; assay type: ADME, organism-based; parameters: dose 10 mg/kg, route intravenous; settings: in vivo; method in brief: as §2
[24] = Solubility of the compound in water at pH 7.4; assay type: physicochemical; settings: buffer, BLD = below limit of detection
[25] = Clearance in rat at 10 mg/kg, iv administered as single dose; assay type: ADME, organism-based; parameters: dose 10 mg/kg, route intravenous; settings: in vivo; method in brief: as §2

| SMILES | MIC [1] [µg/mL] | MIC [2] [µg/mL] | MIC [3] [µg/mL] | MIC [4] [µg/mL] | MIC [5] [µg/mL] | MIC [6] [µg/mL] | MIC [7] [µg/mL] | MIC [8] [µg/mL] | MIC [9] [µg/mL] | MIC [10] [µg/mL] | MIC [11] [µg/mL] | MIC [12] [µg/mL] | Tmax [13] [h] | AUC(0-t) [16] [ng·h/mL] | Cmax [17] [ng/mL] | half-life [19] [h] | solubility [20] [µg/mL] | further results |
| --- | --- | --- | --- | --- | --- | --- | --- | --- | --- | --- | --- | --- | --- | --- | --- | --- | --- | --- |
| CCC(CC)n1ncn(-c2ccc(N3CCN(c4ccc(OC[C@H]5CO[C@](Cn6cncn6)(c6ccc(F)cc6F)O5)cc4)CC3)cn2)c1=O | 0.5 (≈ 0.727 µM) | 0.125 (≈ 0.182 µM) | 0.125 (≈ 0.182 µM) | 0.0625 (≈ 0.0909 µM) | 0.5 (≈ 0.727 µM) | 0.5 (≈ 0.727 µM) | 0.0625 (≈ 0.0909 µM) | 0.0625 (≈ 0.0909 µM) | 0.0625 (≈ 0.0909 µM) | 0.125 (≈ 0.182 µM) | 0.5 (≈ 0.727 µM) | 0.125 (≈ 0.182 µM) | – | – | – | – | – | – |
| O=c1n(-c2ccc(N3CCN(c4ccc(OC[C@H]5CO[C@](Cn6cncn6)(c6ccc(F)cc6F)O5)cc4)CC3)nc2)cnn1Cc1ccccc1 | 0.25 (≈ 0.353 µM) | 0.5 (≈ 0.706 µM) | 0.25 (≈ 0.353 µM) | 0.25 (≈ 0.353 µM) | 0.125 (≈ 0.177 µM) | 0.125 (≈ 0.177 µM) | 0.25 (≈ 0.353 µM) | < 0.0038 | < 0.0038 | 0.25 (≈ 0.353 µM) | 0.25 (≈ 0.353 µM) | 0.5 (≈ 0.706 µM) | – | – | – | – | – | – |
| CC(CCO)n1ncn(-c2ccc(N3CCN(c4ccc(OC[C@H]5CO[C@](Cn6cncn6)(c6ccc(F)cc6F)O5)cc4)CC3)nc2)c1=O (some centres not stated) | < 0.0625 | 2 (≈ 2.9 µM) | 0.0625 (≈ 0.0906 µM) | 4 (≈ 5.8 µM) | 4 (≈ 5.8 µM) | 4 (≈ 5.8 µM) | 4 (≈ 5.8 µM) | < 0.0625 | < 0.0625 | 0.0625 (≈ 0.0906 µM) | < 0.0625 | 2 (≈ 2.9 µM) | – | – | – | – | – | – |
| CC(C)Cn1ncn(-c2ccc(N3CCN(c4ccc(OC[C@H]5CO[C@](Cn6cncn6)(c6ccc(F)cc6F)O5)cc4)CC3)nc2)c1=O | 0.125 (≈ 0.186 µM) | 0.0625 (≈ 0.0928 µM) | 0.5 (≈ 0.742 µM) | 0.0625 (≈ 0.0928 µM) | 0.25 (≈ 0.371 µM) | 0.25 (≈ 0.371 µM) | 0.0625 (≈ 0.0928 µM) | 0.03 (≈ 0.0445 µM) | 0.03 (≈ 0.0445 µM) | 0.5 (≈ 0.742 µM) | 0.125 (≈ 0.186 µM) | 0.0625 (≈ 0.0928 µM) | 2 | 1610 | 392 | 2.18 | 2330 (≈ 3460 µM) | half-life [14]: 1.43 h; bioavailability [15]: 21.7%; AUC(0-t) [18]: 3710 ng·h/mL; clearance [21]: 23.5 mL/min/kg |
| CC(CO)n1ncn(-c2ccc(N3CCN(c4ccc(OC[C@H]5CO[C@](Cn6cncn6)(c6ccc(F)cc6F)O5)cc4)CC3)nc2)c1=O (some centres not stated) | < 0.0625 | > 2 | < 0.0625 | 0.25 (≈ 0.37 µM) | 1 (≈ 1.48 µM) | 1 (≈ 1.48 µM) | 0.25 (≈ 0.37 µM) | < 0.0625 | < 0.0625 | < 0.0625 | < 0.0625 | > 2 | – | – | – | – | – | – |
| CC(C)n1ncn(-c2ccc(N3CCN(c4ccc(OC[C@H]5CO[C@](Cn6cncn6)(c6ccc(F)cc6F)O5)cc4)CC3)nc2)c1=O | 0.125 (≈ 0.189 µM) | 0.0625 (≈ 0.0947 µM) | 0.25 (≈ 0.379 µM) | 0.125 (≈ 0.189 µM) | 0.25 (≈ 0.379 µM) | 0.25 (≈ 0.379 µM) | 0.125 (≈ 0.189 µM) | 0.0075 (≈ 0.0114 µM) | 0.0075 (≈ 0.0114 µM) | 0.25 (≈ 0.379 µM) | 0.125 (≈ 0.189 µM) | 0.0625 (≈ 0.0947 µM) | 1.88 | 2710 | 712 | 1.26 | 1680 (≈ 2550 µM) | AUC(0-t) [22]: 7730 ng·h/mL; half-life [23]: 4.18 h; bioavailability [15]: 35%; solubility [24]: BLD; clearance [25]: 21.2 mL/min/kg |

Now from value to compound, other results behind:

| MIC [1] [µg/mL] | MIC [2] [µg/mL] | MIC [3] [µg/mL] | MIC [4] [µg/mL] | MIC [5] [µg/mL] | MIC [6] [µg/mL] | MIC [7] [µg/mL] | MIC [8] [µg/mL] | MIC [9] [µg/mL] | MIC [10] [µg/mL] | MIC [11] [µg/mL] | MIC [12] [µg/mL] | Tmax [13] [h] | AUC(0-t) [16] [ng·h/mL] | Cmax [17] [ng/mL] | half-life [19] [h] | solubility [20] [µg/mL] | SMILES | further results |
| --- | --- | --- | --- | --- | --- | --- | --- | --- | --- | --- | --- | --- | --- | --- | --- | --- | --- | --- |
| 0.25 (≈ 0.371 µM) | 0.125 (≈ 0.186 µM) | 0.5 (≈ 0.742 µM) | 0.25 (≈ 0.371 µM) | 0.0625 (≈ 0.0928 µM) | 0.0625 (≈ 0.0928 µM) | 0.25 (≈ 0.371 µM) | < 0.0038 | < 0.0038 | 0.5 (≈ 0.742 µM) | 0.25 (≈ 0.371 µM) | 0.125 (≈ 0.186 µM) | – | – | – | – | – | CCC(C)n1ncn(-c2ccc(N3CCN(c4ccc(OC[C@H]5CO[C@](Cn6cncn6)(c6ccc(F)cc6F)O5)cc4)CC3)nc2)c1=O (some centres not stated) | – |
| 0.25 (≈ 0.379 µM) | 0.0625 (≈ 0.0947 µM) | 0.25 (≈ 0.379 µM) | 0.125 (≈ 0.189 µM) | 0.125 (≈ 0.189 µM) | 0.125 (≈ 0.189 µM) | 0.125 (≈ 0.189 µM) | 0.0075 (≈ 0.0114 µM) | 0.0075 (≈ 0.0114 µM) | 0.25 (≈ 0.379 µM) | 0.25 (≈ 0.379 µM) | 0.0625 (≈ 0.0947 µM) | 3 | 1220 | 159 | 3.45 | 320 (≈ 485 µM) | CC(C)n1ncn(-c2ccc(N3CCN(c4ccc(OC[C@H]5CO[C@](Cn6cncn6)(c6ccc(F)cc6F)O5)cc4)CC3)cn2)c1=O | – |
| 0.0156 (≈ 0.0236 µM) | 0.03 (≈ 0.0453 µM) | < 0.0156 | 0.03 (≈ 0.0453 µM) | 0.5 (≈ 0.756 µM) | 0.5 (≈ 0.756 µM) | 0.03 (≈ 0.0453 µM) | < 0.0156 | < 0.0156 | < 0.0156 | 0.0156 (≈ 0.0236 µM) | 0.03 (≈ 0.0453 µM) | – | – | – | – | – | O=c1n(-c2ccc(N3CCN(c4ccc(OC[C@H]5CO[C@](Cn6cncn6)(c6ccc(F)cc6F)O5)cc4)CC3)cn2)cnn1CCO | – |
